# Data published in ChEMBL document CHEMBL1811802, “Synthesis and significant cytostatic activity of 7-hetaryl-7-deazaadenosines” (J Med Chem, 2011).
# Calls of active or inactive are those of the source. The calls are words filed in the database; no cut-off is given here.
# Key:
# DU-145 [1] = test: Metabolic stability in human DU145 cells assessed as nucleoside formation per million of cells at 10 uM after 6 hrs by LC/MS/MS analysis; type: ADME, cell-based; conditions: du-145, 6 h
# Outline: (§1)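 Du145 seeded at 60% confluence in MEM/10% FBS; next day exposed to 10 μM compound for 6 or 24 h. Cells trypsinized, extracted in 70% MeOH, dried, resuspended in 1 mM ammonium phosphate pH 8.5. Nucleoside, NMP and NTP quantified by ion-pairing (dimethylhexylamine) LC/MS/MS against untreated-cell-extract standard curves; pmol per million cells.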
# DU-145 [2] = test: Metabolic stability in human DU145 cells assessed as nucleoside formation per million of cells at 10 uM after 24 hrs by LC/MS/MS analysis; type: ADME, cell-based; conditions: du-145, 24 h; outline: as §1
# DU-145 [3] = test: Metabolic stability in human DU145 cells assessed as sodium ((2R,3S,4R,5R)-5-(4-amino-7H-pyrrolo[2,3-d]pyrimidin-7-yl)-3,4-dihydroxytetrahydrofuran-2-yl)methyl hydrogenphosphate-NMP formation per million of cells at 10 uM after 24 hrs by LC/MS/MS analysis; type: ADME, cell-based; conditions: du-145, 24 h; outline: as §1
# DU-145 [4] = test: Metabolic stability in human DU145 cells assessed as sodium ((2R,3S,4R,5R)-5-(4-amino-7H-pyrrolo[2,3-d]pyrimidin-7-yl)-3,4-dihydroxytetrahydrofuran-2-yl)methyl hydrogentriphosphate-NTP formation per million of cells at 10 uM after 24 hrs by LC/MS/MS analysis; type: ADME, cell-based; conditions: du-145, 24 h; outline: as §1
# NCI-H23 = test: Cytostatic activity against human NCI-H23 cells after 5 days by SRB assay; type: functional; conditions: NCI-H23, 120 h
# Outline: (§2)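 Cells seeded per line density, overnight at 37 °C; day-zero plate TCA-fixed. 5-fold serial dilutions added, 5-day incubation; TCA fixation, 0.057% SRB in 1% acetic acid 30 min, dye dissolved in 10 mM Tris pH 10.5, A500. Growth relative to day-zero and untreated; GIC50 from sigmoidal dose–response fit; mean of two independent experiments.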
# DU-145 [5] = test: Cytostatic activity against human DU145 cells after 5 days by SRB assay; type: functional; conditions: DU-145, 120 h; outline: as §2
# PC-3 [6] = test: Cytostatic activity against human PC3 cells after 5 days by SRB assay; type: functional; conditions: PC-3, 120 h; outline: as §2
# HCT-116 [7] = test: Cytostatic activity against human HCT116 cells after 5 days by SRB assay; type: functional; conditions: HCT-116, 120 h; outline: as §2
# [8] = Cytostatic activity against human Hs578 cells after 5 days by SRB assay; type: functional; conditions: Hs578, 120 h; outline: as §2
# HL-60 = test: Cytotoxicity against human HL60 cells after 3 days by XTT assay; type: functional, cell-based; conditions: HL-60, 72 h
# Outline: (§3)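 Suspension-grown cell lines, 3-day compound incubation; viability read by XTT metabolic assay; IC50 averaged from four independent experiments.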
# [9] = Cytotoxicity against human HeLaS3 cells after 3 days by XTT assay; type: functional, cell-based; conditions: HeLa S3, 72 h; outline: as §3
# Adenosine kinase = Adenosine kinase (Homo sapiens, UniProt P55263); test: Inhibition of human ADK using [3H]-adenosine by scintillation counting
# K562 [10] = test: Cytotoxicity against human K562 cells after 3 days by MTT assay; type: functional, cell-based; conditions: K562, 72 h
# K562 [11] = test: Cytotoxicity against human paclitaxel resistant K562 cells after 3 days by MTT assay; type: functional, cell-based; conditions: K562, 72 h
# [12] = Cytotoxicity against human CEM-DNR-bulk cells after 3 days by MTT assay; type: functional, cell-based; conditions: 72 h
# EL4 = test: Cytotoxicity against mouse EL4 cells after 3 days by MTT assay; type: functional, cell-based; conditions: EL4, 72 h
# SK-N-AS = test: Cytotoxicity against human SK-N-AS cells after 3 days by MTT assay; type: functional, cell-based; conditions: 72 h
# C6 = test: Cytotoxicity against rat C6 cells after 3 days by MTT assay; type: functional, cell-based; conditions: C6, 72 h
# HT-29 = test: Cytotoxicity against human HT-29 cells after 3 days by MTT assay; type: functional, cell-based; conditions: HT-29, 72 h
# HCT-116 [13] = test: Cytotoxicity against human HCT116 cells after 3 days by MTT assay; type: functional, cell-based; conditions: HCT-116, 72 h
# CT26 = test: Cytotoxicity against mouse CT26 cells after 3 days by MTT assay; type: functional, cell-based; conditions: CT26, 72 h
# PC-3 [14] = test: Cytotoxicity against human PC3 cells after 3 days by MTT assay; type: functional, cell-based; conditions: PC-3, 72 h
# LNCaP = test: Cytotoxicity against human LNCAP cells after 3 days by MTT assay; type: functional, cell-based; conditions: 72 h
# MAT-Ly-Lu = test: Cytotoxicity against rat MAT-LyLu cells after 3 days by MTT assay; type: functional, cell-based; conditions: 72 h
# [15] = Cytotoxicity against human NCI-H146 cells after 3 days by MTT assay; type: functional, cell-based; conditions: NCI-H146, 72 h
# [16] = Cytotoxicity against human MES-SA cells after 3 days by MTT assay; type: functional, cell-based; conditions: 72 h
# HeLa = test: Cytotoxicity against human HeLa cells after 3 days by MTT assay; type: functional, cell-based; conditions: 72 h
# SK-OV-3 = test: Cytotoxicity against human SKOV3 cells after 3 days by MTT assay; type: functional, cell-based; conditions: SK-OV-3, 72 h
# SK-MEL-2 = test: Cytotoxicity against human SK-MEL-2 cells after 3 days by MTT assay; type: functional, cell-based; conditions: SK-MEL-2, 72 h
# HPAC = test: Cytotoxicity against human HPAC cells after 3 days by MTT assay; type: functional, cell-based; conditions: 72 h
# [17] = Cytotoxicity against mouse P388D1 cells after 3 days by MTT assay; type: functional, cell-based; conditions: P388D1, 72 h
# BJ = test: Cytotoxicity against human BJ cells after 3 days by MTT assay; type: cell-based; conditions: 72 h
# CCRF-CEM [18] = test: Induction of apoptosis in human CCRF-CEM cells at 5 time GI50 after 4 to 8 hrs using propidium iodide staining by flow cytometry; type: functional, cell-based
# Outline: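 CCRF-CEM at 5 × 10^5 cells/ml in RPMI 1640/10% FCS, 37 °C, exposed to 1× or 5× GIC50; vehicle controls in parallel. Ethanol-fixed, RNase-treated, propidium iodide stained, flow cytometry; apoptosis taken as % sub-G1 particles (logarithmic mode).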
# CCRF-CEM [19] = test: Inhibition of RNA synthesis in human CCRF-CEM cells assessed as BrU incorporation at 1 to 5 times GI50 after 1 hr by FACS analysis; type: functional, cell-based
# Outline: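 CCRF-CEM cultured as for cell cycle (1× or 5× GIC50), pulsed with 1 mM 5-bromouridine 30 min. Paraformaldehyde/NP-40 fixation, anti-BrdU antibody cross-reacting with BrU, FITC secondary, propidium iodide/RNase counterstain, flow cytometry at 488 nm.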
# [20] = Antitumor activity against mouse P388D1 cells xenografted in DBA/2 mouse assessed as increase of lifespan at 35 mg/kg, ip qd administered as 2 cycles on day 1 to 3 and day 8 to 10; conditions: route intraperitoneal
# [21] = Antitumor activity against mouse P388D1 cells xenografted in DBA/2 mouse assessed as increase of mean survival days at 35 mg/kg, ip qd administered as 2 cycles on day 1 to 3 and day 8 to 10; conditions: route intraperitoneal
# Sequence of Adenosine kinase (P55263 whole entry): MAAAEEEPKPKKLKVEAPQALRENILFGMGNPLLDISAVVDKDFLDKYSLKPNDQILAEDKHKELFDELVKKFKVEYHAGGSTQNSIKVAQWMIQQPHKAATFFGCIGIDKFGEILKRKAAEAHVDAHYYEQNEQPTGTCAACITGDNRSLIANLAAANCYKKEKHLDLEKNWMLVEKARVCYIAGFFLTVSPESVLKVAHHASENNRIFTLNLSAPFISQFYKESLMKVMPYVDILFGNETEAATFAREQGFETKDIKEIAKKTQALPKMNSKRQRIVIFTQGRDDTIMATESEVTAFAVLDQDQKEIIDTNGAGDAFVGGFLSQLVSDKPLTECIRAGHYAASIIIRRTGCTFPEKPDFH
smiles,measurement,setting,value
Nc1ncnc2c1c(-c1cccs1)cn2[C@@H]1O[C@H](CO)[C@@H](O)[C@H]1O,Stability,DU-145 [1],4.66 pmol
same,Stability,DU-145 [2],30.4 pmol
same,Stability,DU-145 [3],64 pmol
same,Stability,DU-145 [4],1.96 pmol
same,GI50,NCI-H23,3.7 nM
same,GI50,DU-145 [5],133 nM
same,GI50,PC-3 [6],1620 nM
same,GI50,HCT-116 [7],2.6 nM
same,GI50,[8],12 nM
same,IC50,HL-60,950 nM
same,IC50,[9],20 nM
same,IC50,Adenosine kinase,> 5000 nM
same,IC50,K562 [10],25 nM
same,IC50,K562 [11],47 nM
same,IC50,[12],91 nM
same,IC50,EL4,9300 nM
same,IC50,SK-N-AS,> 10000 nM
same,IC50,C6,4540 nM
same,IC50,HT-29,96 nM
same,IC50,HCT-116 [13],60 nM
same,IC50,CT26,124 nM
same,IC50,PC-3 [14],8730 nM
same,IC50,LNCaP,18 nM
same,IC50,MAT-Ly-Lu,180 nM
same,IC50,[15],> 10000 nM
same,IC50,[16],232 nM
same,IC50,HeLa,33 nM
same,IC50,SK-OV-3,> 10000 nM
same,IC50,SK-MEL-2,1980 nM
same,IC50,HPAC,70 nM
same,IC50,[17],28 nM
same,IC50,BJ,9850 nM
same,Activity,CCRF-CEM [18],Active
same,inhibition,CCRF-CEM [19],Active
same,Activity,[20],28%
same,MSD,[21],15 days
